Rows were chosen to be rich in hits. Some 4% of all compounds tested hit in one or more screens of this group.
iPSC survival up – increases survival of single human iPS cells; hiPSC single-cell survival, ATPlite luminescence; 100% = ROCK inhibitor wells, 0% = DMSO; survival enhancement, % at 20 µM; 360,000 compounds, 0.044% hits; AID 602274; in the data active = survival enhancement above about 18%;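 note: cells exposed to compounds for 16 hours before the ATP read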
Arr AP2 block – blocks beta-arrestin peptide binding to AP2 adaptin; FITC-arrestin peptide / GST-AP2 beads, flow cytometry; AP2 beta2 appendage carries R879A mutation; 340,000 compounds, 0.31% hits; inhibition, % at 10 µM;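 active = inhibition above a set limit, near 3 SD of compounds lacking own fluorescence, cut at about 54% in these data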;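 note: plate controls were DMSO wells for no effect and 5 µM unlabelled arrestin peptide for full effect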
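System: GST-tagged AP2 beta2-adaptin appendage (R879A) on 4 µm glutathione beads / Reagent: FITC-arrestin peptide, 50 nM / Detection: HyperCyt-sampled flow cytometry, FL1 channel, ex 488/em 535 nm / Timing: 12 min plus 1 h, RT / Buffer or medium: PBS plus Tween 20 (0.05%) and BSA (0.1%)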
H9c2 protect – myocardial damage modulation in H9c2 cells; H9c2 cardiomyocytes, H2O2 injury protection, ATPLite, 2 h; protection from H2O2 cell death, % at 20 µM; 360,000 compounds, 0.63% hits; AID 588492;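 active = compounds giving at least 50% protection of heart cells from peroxide-induced death in the single-dose screen, raw or plate-pattern-corrected value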;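 note: 0% = DMSO wells with peroxide and 100% = DMSO wells without peroxide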
SENP1 inh – SENP1 (human) catalytic domain inhibition | recombinant SENP1 catalytic domain, CyPet-SUMO1-YPet FRET cleavage | inhibition, % at 10 µM | 360,000 compounds, 0.21% hits | Q9P0U3;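 active = inhibition at least 30% at 10 µM, raw YFP signal under a set limit, fluorescence ratio 0.5 to 1.5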;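 note: 0% = enzyme with DMSO and 100% = no enzyme wells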
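system = hSENP1 catalytic domain, recombinant | reagent = SFCypet-SUMO1-SFYpet substrate at 25 nM | doses = one dose per compound, 10 µM, 0.5% DMSO | incubation = enzyme reaction for 50 min at room temperature, dark | measured by = FRET, CFP and YFP emission | controls = no-enzyme low, enzyme-DMSO high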
NR3A LBD binder – modulates the human NR3A ligand-binding domain; NR3A LBD differential scanning fluorimetry, Tm shift; 0% = protein alone, 100% = glycine-bound protein; Tm shift relative to glycine control, % at 25 µM; 340,000 compounds, 2.5% hits;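 active = melting temperature shift of at least 10% of the positive control shift, at one fixed dose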
FAS TE block – FAS thioesterase (human) inhibition | recombinant FAS-TE, OMFH fluorogenic substrate, fluorescence endpoint | P49327 | 360,000 compounds, 0.67% hits | inhibition, % at 15 µM;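 active = compounds whose normalised, plate-corrected inhibition of enzyme fluorescence in the single-dose primary screen is 50% or more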;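 note: 0% = DMSO with enzyme and 100% = substrate without enzyme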
Arr AP2 CP1 – human beta-arrestin and AP2 interaction inhibition, cherry pick; shares compounds with Arr AP2 block; GST-AP2 beads, FITC arrestin peptide binding, flow cytometry; GST-fused beta2-adaptin appendage, R879A mutant; inhibition, % at 10 µM; 1,300 compounds, 2% hits;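 active = inhibition above a set limit, roughly 3 SD of non-fluorescent compound noise, cut at about 38% in these data; inactive = inhibition at or below that limit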;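 note: loss of bead fluorescence from 50 nM FITC arrestin peptide bound to appendage; 0% = negative control wells and 100% = excess unlabelled arrestin peptide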
Target sequence (P63010 whole entry, looked up, the tested form may be a part, one chain of several): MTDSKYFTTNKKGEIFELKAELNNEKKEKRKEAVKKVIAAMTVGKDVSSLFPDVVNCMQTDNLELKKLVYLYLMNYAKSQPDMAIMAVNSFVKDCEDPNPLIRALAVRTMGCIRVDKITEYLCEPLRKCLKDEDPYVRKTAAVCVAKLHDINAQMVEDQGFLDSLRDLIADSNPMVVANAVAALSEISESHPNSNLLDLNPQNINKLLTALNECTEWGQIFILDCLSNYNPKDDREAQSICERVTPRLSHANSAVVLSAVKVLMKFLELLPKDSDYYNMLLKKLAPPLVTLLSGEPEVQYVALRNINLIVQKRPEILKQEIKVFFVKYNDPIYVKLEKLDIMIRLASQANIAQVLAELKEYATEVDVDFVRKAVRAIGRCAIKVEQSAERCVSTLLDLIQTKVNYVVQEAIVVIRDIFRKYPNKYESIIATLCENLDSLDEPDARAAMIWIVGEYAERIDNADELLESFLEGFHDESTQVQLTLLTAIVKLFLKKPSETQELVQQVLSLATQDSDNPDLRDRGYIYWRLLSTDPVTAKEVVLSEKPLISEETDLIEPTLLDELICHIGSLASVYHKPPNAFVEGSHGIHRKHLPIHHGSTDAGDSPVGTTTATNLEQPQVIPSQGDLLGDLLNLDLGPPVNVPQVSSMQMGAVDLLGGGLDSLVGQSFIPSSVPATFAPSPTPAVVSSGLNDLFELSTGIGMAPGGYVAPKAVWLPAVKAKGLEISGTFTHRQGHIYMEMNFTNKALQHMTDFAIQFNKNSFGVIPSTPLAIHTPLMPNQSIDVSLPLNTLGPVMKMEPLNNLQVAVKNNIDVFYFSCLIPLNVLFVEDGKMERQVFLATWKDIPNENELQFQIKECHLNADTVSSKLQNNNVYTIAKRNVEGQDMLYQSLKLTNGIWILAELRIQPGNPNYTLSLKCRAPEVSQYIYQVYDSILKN
GST-FITC bead – GST-GSH bead binding interference, counter-screen; shares compounds with Arr AP2 block; GST-fluorescein binding to GSH beads, fluorescence; inhibition, % at 10 µM; 1,300 compounds, 2% hits; AID 588338;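 active = inhibition above 50%, about 3 SD of the inhibition seen with non-fluorescent compounds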;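 note: fluorescein maleimide labelled GST captured on 4 micron glutathione beads; higher means more loss of bead fluorescence from quenching or blocked binding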
* marks the source's active call; other numbers are inactive results; nt = not tested or not shown.

SMILES	iPSC survival up	Arr AP2 block	H9c2 protect	SENP1 inh	NR3A LBD binder	FAS TE block	Arr AP2 CP1	GST-FITC bead
CC1(C(=O)NCc2ccccn2)CCN1C(=O)Cc1ccc(Cl)cc1Cl (centres undefined)	2.6	nt	-5.3	0.6	nt	-11.9	nt	nt
COc1ccc(Cl)cc1NC(=O)COC(=O)C1CC(=O)N(Cc2ccccc2)C1 (centres undefined)	-0.5	57.8*	0.7	0.8	1.7	6.9	5.0	0.7
CCCCC[C@@H]1[C@@H]2C(=C(OCC)C[C@@H]3C(=O)N(c4ccccc4)C(=O)[C@H]23)[C@H](c2ccccc2)N1S(=O)(=O)c1ccc(C)cc1	4.7	nt	3.0	3.2	nt	26.6	nt	nt
COCCNC(=O)C1CCCN(C(=O)c2ccc(C(F)(F)F)nc2C)CC1 (centres undefined)	-1.0	nt	-0.7	1.8	nt	-4.3	nt	nt
CCOc1ccc(NS(=O)(=O)c2cccc(C(=O)NCC3(N(C)C)CCCCC3)c2)cc1	0.1	-4.7	0.2	2.6	-0.1	-3.6	5.3	-12.3
O=C(COc1ccc(Br)cc1Br)NNC(=O)c1cccs1	-0.3	24.6	-10.7	2.1	-0.4	1.2	nt	nt
O=C(Nc1ccc2c(c1)OCO2)c1cc(C2CCCCN2C(=O)c2ccc3c(c2)CCO3)on1 (centres undefined)	-2.7	nt	-3.9	-1.1	nt	8.9	nt	nt
COc1cccc(NC(=O)Nc2cnccn2)c1	-3.2	3.1	-2.0	0.3	1.3	-9.8	2.6	-11.6
O=C(Cc1cccs1)Nc1ccc(Cl)cc1	8.8	8.3	-1.4	-3.4	-21.6	2.6	nt	nt
Cc1cc(NC(=O)c2ccc(F)cc2F)n(-c2nc3ccccc3[nH]2)n1	-1.7	11.7	-10.6	0.1	1.5	-1.4	25.7	2.3
COc1cc(OC)cc(C(=O)O/N=C(\N)c2ccccn2)c1	-0.4	55.3*	-7.0	5.1	-0.1	-1.1	-4.6	-5.5
CN(C)S(=O)(=O)c1ccc(N2CCCC2)c(C(=O)NNC(=O)c2ccccc2)c1	-0.4	63.6*	-0.4	-0.6	-1.8	2.2	-0.4	4.0
CC(C)(C)NC(=O)COC(=O)c1ccccc1OCC(=O)Nc1ccc(Br)cc1	1.5	103.3*	-9.6	1.5	-1.0	9.6	-8.6	-3.4
CCN(CC)c1ccc(/C=N/NC(=O)Cc2cccs2)c(O)c1	-1.2	60.9*	49.7	-59.6	-7.9	29.0	2.4	-3.8
Cc1cccc(NS(=O)(=O)c2cccc(C(=O)NCC3(N4CCCCC4)CCCCC3)c2)c1	0.2	-10.4	3.8	-1.5	-2.1	-5.3	-5.1	-3.4
Cc1cccc(NC(=O)Nc2cnccn2)c1	0.1	18.3	1.1	0.8	3.2	-10.6	4.8	-4.8
O=C(NN1CCOCC1)c1cccc(Cl)c1	-0.2	71.0*	1.5	1.1	-0.5	-8.5	0.7	-10.7
COc1ccc(C(=O)COC(=O)c2ccccn2)cc1OC	-0.4	56.4*	9.3	-1.0	1.7	-3.1	-2.4	2.9
O=C1N/C(=N\S(=O)(=O)Cc2ccccc2)S/C1=C/c1cc([N+](=O)[O-])ccc1O	-0.2	-1.1	3.5	25.0	8.2	-4.8	nt	nt
Cc1noc(C)c1S(=O)(=O)NC(=O)C1(C)CCN1C(=O)C1(c2ccc(Cl)cc2)CC1 (centres undefined)	4.1	nt	1.1	1.6	nt	-5.1	nt	nt
CCCC(C)(C)C(=O)N1CCC1(C)C(=O)Nc1cccc(OC)c1 (centres undefined)	1.6	nt	6.6	1.8	nt	0.3	nt	nt
O=C1Nc2ccccc2SC1c1ccccc1 (centres undefined)	0.1	1.0	-2.2	3.0	1.3	-3.6	nt	nt
Cc1ccc(F)c(C(=O)N2CCCC(C)(C(=O)NS(=O)(=O)C3CC3)C2)c1F (centres undefined)	-0.7	nt	12.1	-0.1	nt	-8.4	nt	nt
CCCCOC(=O)c1ccc(NC(=O)COC(=O)C2CSC3(C)CCC(=O)N23)cc1 (centres undefined)	0.1	1.6	-2.5	2.0	0.2	4.2	-10.6	-5.8
O=[N+]([O-])c1ccc(NS(=O)(=O)c2cccc3cccnc23)cc1	-0.3	55.4*	-2.7	-5.4	-0.9	1.1	-1.9	-1.9
SMILES	iPSC survival up	Arr AP2 block	H9c2 protect	SENP1 inh	NR3A LBD binder	FAS TE block	Arr AP2 CP1	GST-FITC bead
Nc1ccc(N(c2ccccc2)c2ccc(N)cc2)cc1	-2.8	59.3*	-13.9	4.1	-3.2	-17.8	9.8	15.8
CN(C)S(=O)(=O)c1cc(NC(=O)COC(=O)C2CSC3(C)CCC(=O)N23)ccc1Cl (centres undefined)	0.9	8.3	3.0	2.9	-4.6	-5.4	-5.4	-9.9
Cc1ccc(C(NC(=O)C2CCN(Cc3ccc(Oc4ccccc4)cc3)CC2)c2ccccn2)cc1 (centres undefined)	-0.5	nt	-5.8	-3.2	nt	12.2	nt	nt
CCOc1ccc(C(C)=O)cc1N1C(=O)C2C3C=CC(O3)C2C1=O (centres undefined)	-0.6	78.1*	-17.5	2.7	2.9	-5.4	-1.7	-5.8
Cc1ccc(NC(=O)C2(C)CCN2C(=O)C2CCCCC2)cc1C (centres undefined)	6.7	nt	-7.1	-1.0	nt	-0.1	nt	nt
NC(=O)c1ccccc1Nc1nc2nc3ccccc3c(=O)n2cc1Br	nt	nt	nt	nt	-9.8	nt	nt	nt
CCCCNC(=S)N/N=C/c1ccc(OCC(=O)Nc2c(C)cc(C)cc2C)c(OC)c1	-1.0	102.9*	1.1	2.1	-27.2	-14.8	1.6	-2.4
COc1cc(C2C(C(C)=O)=C(O)C(=O)N2CCN(C)C)ccc1O (centres undefined)	-3.7	68.9*	13.4	1.7	0.8	-9.9	5.2	-5.2
CC1=NN(c2ccc(C)cc2C)C(=O)C1C(c1ccccc1O)C1C(=O)N(c2ccc(C)cc2C)N=C1C (centres undefined)	0.3	16.7	0.8	3.7	-8.5	-9.9	nt	nt
CCCN(C)C[C@@H]1Oc2ncc(Br)cc2C(=O)N([C@@H](C)CO)C[C@H]1C	2.1	nt	5.6	-2.9	nt	-9.0	nt	nt
O=C(COC(=O)c1ccc2c(c1)OCO2)NCc1ccc2c(c1)OCO2	-0.6	-5.9	0.6	1.6	0.4	-4.4	nt	nt
CCCCNC(=O)C1C(c2ccc(C(F)(F)F)cc2)=Nc2ccccc2N1C(=O)C1CCN(C(C)=O)CC1 (centres undefined)	nt	nt	nt	2.6	nt	nt	nt	nt
CCNC(=S)N/N=C/c1sc(N2CCCCC2)nc1-c1cccs1	-1.7	105.6*	-11.9	-27.4	-3.8	-17.4	-0.4	-2.9
O=C(CC(=O)c1ccccc1)Nc1ccccc1C(F)(F)F	-0.7	10.7	-8.4	2.3	-2.2	-1.4	12.6	3.4
COc1ccc(NC(=O)c2cccc(S(=O)(=O)N3CCOCC3)c2)cc1	0.0	61.4*	7.4	2.0	-1.3	-2.7	-6.1	-5.6
CCCCNC(=O)C(NC(=O)c1cccs1)C(=O)c1ccccc1 (centres undefined)	nt	nt	nt	3.0	nt	nt	nt	nt
CCOC(=O)C1(C)CCCN(C(=O)c2cc(C#N)cs2)C1 (centres undefined)	-1.6	nt	-0.2	2.8	nt	-8.2	nt	nt
